HCV NS3 hel inh = inhibitors of Hepatitis C virus NS3 helicase; NS3 helicase DNA unwinding, Cy5 molecular beacon fluorescence; inhibition, % at 10.9 µM; 290,000 tested, 0.56% active;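 active = inhibition above the mean of all tested compounds plus 3 SD, set per campaign, cut at about 35% in these data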;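 also: 0% = DMSO wells and 100% = thioflavine S control wells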
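Compound dosing – single dose, 10.9 µM nominal final, DMSO 0.8% final · System – NS3 helicase fragment of HCV · Buffer or medium – MOPS pH 6.5, MgCl2, DTT, Tween20, BSA · Signal – Cy5 beacon fluorescence read at start and 1 h · Also added – annealed dual-labelled DNA beacon duplex, ATP-started · Schedule – 1 h at 25 °C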
APOBEC3G inh = APOBEC3G (human) deaminase inhibition; recombinant A3G, ssDNA deamination FAM/TAMRA fluorescence; inhibition, % at 20 µM; 330,000 tested, 0.28% active; AID 493012;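 active = inhibition of at least 40% at 20 µM, with no more than 30% in the related APOBEC3A deaminase screen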;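 also: plate controls were DMSO wells with A3G for no effect and wells lacking A3G enzyme for full effect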
APOBEC3A inh = blocks human APOBEC3A ssDNA deamination; inhibition, % at 20 µM; recombinant A3A, FAM/TAMRA ssDNA deamination fluorescence; AID 493011; P31941; 330,000 tested, 0.41% active;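 active = at least 40% inhibition at 20 µM here, with at most 30% in a related deaminase screen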;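 also: plate controls were A3A with DMSO for no effect and wells lacking A3A enzyme for full effect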
PRMT1 inh = PRMT1 (human) inhibition, primary screen; Q99873; recombinant PRMT1, activity-based probe fluorescence polarization; inhibition, % at 2.79 µM; 370,000 tested, 1.3% active;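 active = inhibition above about 21% made by adding two undisclosed values, limit read from the data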
Target sequence (Q99873 whole entry, looked up): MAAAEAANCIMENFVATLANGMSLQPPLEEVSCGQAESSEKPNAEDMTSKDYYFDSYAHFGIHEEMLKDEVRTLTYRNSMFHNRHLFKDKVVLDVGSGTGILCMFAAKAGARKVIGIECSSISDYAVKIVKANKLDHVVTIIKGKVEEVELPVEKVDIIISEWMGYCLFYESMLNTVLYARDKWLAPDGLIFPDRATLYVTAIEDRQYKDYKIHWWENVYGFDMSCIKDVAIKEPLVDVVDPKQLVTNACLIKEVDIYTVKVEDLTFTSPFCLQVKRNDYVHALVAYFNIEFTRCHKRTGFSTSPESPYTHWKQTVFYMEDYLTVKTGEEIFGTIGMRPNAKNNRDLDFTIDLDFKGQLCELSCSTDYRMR
core dimer inh = HCV core protein dimerization inhibition. TR-FRET GST/Flag-core106 dimerization, 1536-well. inhibition, % at 5 µM. 300,000 tested, 0.33% active. AID 1899;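 active = inhibition above the mean of all tested compounds plus 3 SD, set per screening campaign, cut at about 45% in these data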
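assay system = GST-tagged and Flag-tagged HCV core protein residues 1-106 | controls = unlabelled core106 and no-GST-core106 wells | incubation = compound-protein-antibody incubation 4 h at 22.5 °C | probe or stimulus = Eu donor and XL665 acceptor anti-tag antibodies | read-out = % inhibition based on acceptor/donor emission ratio | signal = TR-FRET 671 and 617 nm emission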
ABHD5-PLIN5 inh = blocks binding of human ABHD5 to perilipin-5; 360,000 tested, 0.78% active; AID 602281; inhibition, % at 4 µM; Split G. princeps luciferase complementation, luminescence, 4 h;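 active = inhibition above the mean inhibition across every tested compound plus 3 SD, cut at about 22% in these data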;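 also: 0% = DMSO only wells and the 100% control is not disclosed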
A3G conf = confirmation of human APOBEC3G DNA deaminase inhibitors; recombinant A3G ssDNA deaminase, UDG/FAM-TAMRA fluorescence; inhibition, % at 20 µM; shares compounds with APOBEC3G inh; 890 tested, 72% active;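 active = inhibition reaching a set limit in any replicate at 20 µM, the limit being 80% of the first screen's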
UDG A3G counter = inhibits E. coli UDG, flagging false APOBEC3G inhibitors; 710 tested, under 10 active; shares compounds with APOBEC3G inh; inhibition, % at 20 µM; UDG counterscreen, FAM/TAMRA oligo fluorescence; AID 504715;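 active = compounds giving 40% or more inhibition at 20 µM in any one of the three replicates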;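 also: plate controls were DMSO wells with UDG and oligo for no effect and DMSO wells lacking both for full effect; inhibitors lower the FAM signal released by uracil excision and alkaline cleavage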
Target sequence (P12295 whole entry, looked up): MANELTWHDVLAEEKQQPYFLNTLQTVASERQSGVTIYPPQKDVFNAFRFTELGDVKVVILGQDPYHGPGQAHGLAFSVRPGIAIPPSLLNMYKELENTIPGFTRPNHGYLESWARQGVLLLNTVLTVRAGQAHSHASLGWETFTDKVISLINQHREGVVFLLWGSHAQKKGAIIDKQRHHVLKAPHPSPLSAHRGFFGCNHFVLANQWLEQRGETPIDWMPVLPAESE
Active calls of the source: *; nt = no result shown. The list is not random: actives were taken first. Their share in the collection is about 2.9%.

SMILES	HCV NS3 hel inh	APOBEC3G inh	APOBEC3A inh	PRMT1 inh	core dimer inh	ABHD5-PLIN5 inh	A3G conf	UDG A3G counter
CCC(=O)n1nc(-c2ccc(Cl)cc2)nc1N	1.8	46.0*	-1.5	-2.1	0.2	-9.9	-9.1	-4.0
O=c1cc(-c2ccccc2)nc2cc(-c3ccc(Br)cc3)[nH]n12	7.2	-5.0	-0.5	0.1	3.0	3.9	nt	nt
CCN(CC)S(=O)(=O)c1cc(NC(=O)Cn2ncc(Cl)c(Cl)c2=O)ccc1C	8.3	54.9*	13.5	2.0	38.2	8.5	15.7	nt
Cc1cn([C@H]2C[C@H](O)[C@@H](CCC(=O)NCC(c3ccccc3)c3ccccc3)O2)c(=O)[nH]c1=O	nt	nt	nt	-5.2	nt	1.0	nt	nt
Cc1cccc(/C=N/n2c(-c3ccncc3)n[nH]c2=S)c1	5.4	78.5*	-2.3	16.8	2.4	-0.3	99.3*	-1.7
CC(C)OC(=O)c1ccc2nc3ccccc3nc2c1	14.8	63.8*	-0.8	-4.9	-31.5	-0.6	-2.0	1.5
C=CCn1c(N)c(C(=O)NCCC2=CCCCC2)sc1=S	-5.2	47.2*	1.8	14.8	-5.6	-4.2	8.0	nt
Cc1ccccc1Cn1cnc2c(cnn2C(C)(C)C)c1=O	5.8	-4.1	-3.2	0.1	1.9	-1.0	nt	nt
OC[C@@H](O)[C@@H](O[C@@H]1O[C@H](CO)[C@H](O)[C@H](O)[C@H]1O)[C@H](O)[C@@H](O)CO	nt	-0.7	0.8	-2.3	-14.8	-8.5	nt	nt
COc1ccc(O)c(C(=O)C2c3ccccc3C(=O)N2c2ccc(C)cc2)c1 (stereo not drawn)	18.4	75.4*	-0.9	2.7	3.4	-6.8	87.8*	-4.6
O=C(NC1CCC1)c1ccc(C#Cc2cccc(F)c2)nc1	nt	nt	nt	-0.7	nt	nt	nt	nt
O=C(Cn1c(=O)oc2ccccc21)Nc1n[nH]c(=S)s1	-5.0	80.7*	-6.9	20.8	-5.2	0.4	89.8*	-2.3
O=C(Nc1nccs1)c1cc(-c2ccccc2)nc2ccccc12	-0.6	-1.2	-0.5	0.1	7.4	4.5	nt	nt
COc1ccc(OC)c(NC(=O)COc2coc(CN3CCc4ccccc43)cc2=O)c1	nt	1.0	1.1	1.2	-0.6	5.3	nt	nt
Cc1[nH]c(=S)c(C#N)c(C)c1CCC#N	4.2	64.6*	-5.0	10.2	4.0	-2.0	90.2*	-4.8
CCN(CC)C(=O)CSc1ncnc2c(-c3cccs3)nsc12	4.2	54.0*	26.4	3.0	47.2*	0.6	44.9*	-2.7
S=c1[nH]nc(-c2ccncc2)n1/N=C/c1ccccc1	-9.3	55.1*	-3.0	5.7	-2.9	5.5	70.8*	0.5
O=C(Nc1nc(-c2nc3ccccc3s2)cs1)C1CC1	-9.7	42.5*	0.1	-2.8	-18.5	1.1	-0.7	nt
CC1=CC(C)(C)Nc2ccc(OC(=O)C(Cc3ccccc3)N3C(=O)c4ccccc4C3=O)cc21 (stereo not drawn)	0.2	-1.8	-4.6	0.6	18.9	-0.5	nt	nt
CCOc1ccc(CN2C(=O)c3ccccc3C2=O)cc1C(=O)Nc1nnc(SCC)s1	5.0	-2.4	0.7	-3.9	4.9	3.0	nt	nt
Clc1ccc(-c2ccc(-c3nn4c(-c5ccco5)nnc4s3)o2)cc1	12.5	1.9	16.3	6.3	24.0	4.4	nt	nt
CC(=O)C(Sc1nn(C)c(=S)s1)C(=O)Nc1ccccc1 (stereo not drawn)	7.9	56.6*	2.3	23.6*	-5.0	-16.2	40.3*	-4.7
COc1ccc(CCNC(=O)CC(c2ccccc2)c2cccc(C)c2O)cc1OC (stereo not drawn)	15.8	-5.0	-2.5	-1.7	1.1	-2.4	nt	nt
Cc1cccc(/N=C/c2c(O)ccc3oc4c(c23)CCCC4)n1	-4.3	-6.5	-2.7	nt	7.2	-4.2	nt	nt
CC(C)c1ccc(N2CCN(C(=O)c3ccccc3NC(=O)/C=C\C(=O)O)CC2)cc1	4.2	-4.3	1.7	16.9	16.8	-1.2	nt	nt
SMILES	HCV NS3 hel inh	APOBEC3G inh	APOBEC3A inh	PRMT1 inh	core dimer inh	ABHD5-PLIN5 inh	A3G conf	UDG A3G counter
Brc1ccc2nc(-c3ccc(CN4CCC5(CC4)CNc4ccccc45)cc3)c(-c3ccccc3)nc2c1	nt	nt	nt	-1.6	nt	nt	nt	nt
COCCN(C(=O)COC(=O)CCOc1cccc(C)c1)c1c(N)n(Cc2ccccc2)c(=O)[nH]c1=O	nt	-1.3	-1.4	-0.3	-9.1	-5.0	nt	nt
NNC(=O)Nc1cccc(C(F)(F)F)c1	-7.3	56.9*	3.4	7.7	-1.0	-6.0	-1.6	nt
S=c1[nH]nc(-c2ccncc2)n1/N=C/C=C/c1ccco1	28.6	57.4*	11.4	16.8	0.3	2.9	73.8*	1.9
CC(C)NC(=O)c1cc(C2CCCCN2S(=O)(=O)c2ccccc2)on1 (stereo not drawn)	nt	nt	nt	3.1	nt	-8.1	nt	nt
O=C(NCc1ccccc1C(F)(F)F)c1cccc2c1C(=O)c1ccc(N3CCCCC3)cc1S2(=O)=O	nt	-8.3	-1.5	4.8	nt	0.1	nt	nt
COc1ccc(N(C(=O)c2snc(C(N)=O)c2N)C(C(=O)NC2CCCCC2)c2ccc(F)cc2)c(OC)c1 (stereo not drawn)	3.5	2.4	-4.1	-1.3	10.8	-12.1	nt	nt
COc1ccc(C(NC(C)=O)c2cc(Cl)c3cccnc3c2O)cc1OC (stereo not drawn)	4.5	-2.9	-1.7	0.4	0.7	5.7	nt	nt
COc1cc(/C=N/n2c(-c3n[nH]c4c3CCC4)n[nH]c2=S)ccc1O	2.1	46.6*	-2.0	-2.9	-0.3	-4.7	57.9*	2.0
CCOCc1c(C(=O)NCC(c2ccco2)N2CCCC2)oc2ccccc12 (stereo not drawn)	nt	-4.3	-1.0	-2.8	nt	3.9	nt	nt
CCOC(=O)[C@]12CCC=C1N(Cc1ccco1)C(=O)[C@H](CC(=O)N1CCC(c3ccccc3)CC1)C2	nt	nt	nt	13.7	nt	20.8	nt	nt
CC(C)C(=O)NC(c1cccs1)c1cc([N+](=O)[O-])c2cccnc2c1O (stereo not drawn)	34.4	53.6*	2.1	nt	-2.0	5.9	12.8*	-1.2
Cc1ccc(/C=N/n2c(-c3ccncc3)n[nH]c2=S)s1	6.6	49.4*	-6.0	-2.8	-2.8	-0.4	82.4*	-3.9
O=C(CN(Cc1ccc(Br)cc1)S(=O)(=O)c1ccccc1)NCc1cccnc1	-4.0	2.1	0.5	-0.5	-1.1	-2.6	nt	nt
C[C@@H]1ON(C)[C@H]2C[C@H]3c4cc(-c5ccc(F)cc5)ccc4CCN3C[C@@H]12	nt	nt	nt	0.0	nt	nt	nt	nt
CCOC(=O)c1sc(NC(=O)CSc2n[nH]c(-c3ccccc3)n2)c(C#N)c1C	0.0	46.8*	2.3	3.1	17.4	-12.4	32.3*	-2.3
COc1ccnc(N2CCN(c3cccc(C(F)(F)F)c3)CC2)c1C#N	-6.6	46.8*	1.2	-1.3	3.1	4.8	1.1	nt
CCc1nc(N2CCN(C(=O)c3ccco3)CC2)c(C#N)c2c1COC(C)(C)C2	-4.5	-2.9	1.3	0.8	-0.3	6.8	nt	nt
CCOC(=O)c1cocc1C(=O)O	nt	nt	nt	-2.0	nt	9.2	nt	nt
CCOc1ccc(C(=S)NC2CCCCC2)cc1OCC	-11.7	55.7*	-1.4	4.4	-0.5	-7.3	49.1*	-1.4

Screens (PubChem)
